A short description of data set [1]: Toxicity in Wistar rat administered as single dose. The format is organism-based. Conditions: in vivo. The essentials:
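LD50 determined from single doses in Wistar rats, reported in mg/kg and mmol/kg.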

Data set [2] deals with W256. As to the kind of experiment: Antitumor activity against […] 256 cells allografted in rat assessed as tumor growth inhibition at 40 mg/kg administered 9 times starting 7 days post challenge relative to control. Conditions: W256, 7 days, read-out: TGI.
Data set [3] has as its system L1210. Kind of data set: Antitumor activity against mouse L1210 cells allografted in BDF1 mouse assessed as increase in life span at 45 mg/kg administered 10 times starting 24 hrs post challenge relative to control. The format is functional. Conditions: L1210, 24 h. The essentials:
(§1)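 L1210 leukemia: BDF1 mice inoculated ip with 10⁶ leukemic cells. Treatment started 24 h after inoculation, given daily in aqueous solution at pH 8.0–8.4. Survival of treated mice compared with untreated controls, expressed as %ILS = (T/C − 1) × 100.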

Data set [4] concerns L1210. Kind of data set: Antitumor activity against mouse L1210 cells allografted in BDF1 mouse assessed as increase in life span at 50 mg/kg administered 6 times starting 24 hrs post challenge relative to control. Type of data set: functional. Conditions: L1210, 24 h. The essentials:
as §1

For data set [5], the system named is W256. Kind of data set: Antitumor activity against […] 256 cells allografted in rat assessed as tumor growth inhibition at 8 mg/kg administered 14 times starting 24 hrs post challenge relative to control. Type of data set: functional. The settings on record: W256, 24 h, read-out: TGI.
The subject of data set [6] is L1210. Kind of data set: Antitumor activity against mouse L1210 cells allografted in BDF1 mouse assessed as increase in life span at 10 mg/kg administered 8 times starting 24 hrs post challenge relative to control. Type of data set: functional. Conditions: L1210, 24 h. The essentials:
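BDF1 mice inoculated ip with 10⁶ L1210 leukemia cells; daily dosing in aqueous solution at pH 8.0–8.4 starting 24 h after inoculation. Increase in life span computed as %ILS = (T/C − 1) × 100.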

In data set [7] the test system is L1210. As to the kind of experiment: Antitumor activity against mouse L1210 cells allografted in BDF1 mouse assessed as increase in life span at 23 mg/kg administered 7 times starting 24 hrs post challenge relative to control. The format is functional. The settings on record: L1210, 24 h. The essentials:
as §1

The test system of data set [8] is L1210. As to the kind of experiment: Antitumor activity against mouse L1210 cells allografted in BDF1 mouse assessed as increase in life span at 20 mg/kg administered 7 times starting 24 hrs post challenge relative to control. The format is functional. The settings on record: L1210, 24 h. The essentials:
as §1

The subject of data set [9] is L1210. Kind of data set: Antitumor activity against mouse L1210 cells allografted in BDF1 mouse assessed as increase in life span at 78 mg/kg administered 9 times starting 24 hrs post challenge relative to control. The settings on record: L1210, 24 h. Type of data set: functional. The method in brief:
as §1

In data set [10] the test system is W256. As to the kind of experiment: Antitumor activity against rat Walker 256 cells allografted in rat assessed as tumor growth inhibition at 60 mg/kg administered 14 times starting 7 days post challenge relative to control. Conditions: W256, 7 days, read-out: TGI.
Data set [11] relates to L1210. Kind of data set: Antitumor activity against mouse L1210 cells allografted in BDF1 mouse assessed as increase in life span at 90 mg/kg administered 9 times starting 24 hrs post challenge relative to control. Type of data set: functional. The settings on record: L1210, 24 h. The essentials: as §1
Data set [12] deals with L1210. As to the kind of experiment: Antitumor activity against mouse L1210 cells allografted in BDF1 mouse assessed as increase in life span at 25 mg/kg administered 6 times starting 24 hrs post challenge relative to control. Type of data set: functional. The settings on record: L1210, 24 h. The essentials: as §1
Data set [13] concerns L1210. As to the kind of experiment: Antitumor activity against mouse L1210 cells allografted in BDF1 mouse assessed as increase in life span at 33 mg/kg administered 6 times starting 24 hrs post challenge relative to control. The format is functional. Conditions: L1210, 24 h. The essentials:
as §1

“And” between values parts separate entries of the source, which are not always exact repeats. Identical values can stand only once.

For the compound `CN(Cc1cnc2nc(N)nc(N)c2n1)c1ccc(C(=O)N[C@@H](Cc2ccccc2)C(=O)O)cc1.O`, in data set [1], the LD50 is 500 mg/kg and 1020 µmol/kg. Moreover, in the data set with W256 [2], the inhibition in vivo at 40 mg/kg turned out to be 58%. For the same compound, the ILS at 45 mg/kg in the data set on L1210 [3] stood at 14%.

As for `CN(CC(=O)O)C(=O)c1ccc(N(C)Cc2cnc3nc(N)nc(N)c3n2)cc1.O`, the ILS at 50 mg/kg in the data set on L1210 [4] worked out at 0%. The LD50 in data set [1] is 400 mg/kg and 920 µmol/kg.

On to `CN(Cc1cnc2nc(N)nc(N)c2n1)c1ccc(C(=O)NCCCC(=O)O)cc1.O`, for which the inhibition in vivo at 8 mg/kg in the data set with W256 [5] is 55%. Besides, the LD50 in data set [1] is 106 mg/kg and 250 µmol/kg. In the data set on L1210 [6], the ILS at 10 mg/kg came to 0%.

`CN(Cc1cnc2nc(N)nc(N)c2n1)c1ccc(C(=O)NCC(=O)O)cc1`: the LD50 in data set [1] is 250 mg/kg and 650 µmol/kg. Moreover, in the data set with L1210 [7], the increase in life span (ILS) at 23 mg/kg was 0%.

Regarding `CC(C)C(NC(=O)c1ccc(N(C)Cc2cnc3nc(N)nc(N)c3n2)cc1)C(=O)O` (stereo not given), in [1], the LD50 was 200 mg/kg and 470 µmol/kg. Further, the ILS at 20 mg/kg with L1210 [8] was found to be 0%.

For `CCC(NC(=O)c1ccc(N(C)Cc2cnc3nc(N)nc(N)c3n2)cc1)C(=O)O` (stereo not given), the ILS at 78 mg/kg in the data set with L1210 [9] turned out to be 16%. The inhibition in vivo at 60 mg/kg with W256 [10] was 47%. Besides, the LD50 in [1] is 925 mg/kg and 2250 µmol/kg.

As for `CC(C)C[C@H](NC(=O)c1ccc(N(C)Cc2cnc3nc(N)nc(N)c3n2)cc1)C(=O)O`, the ILS at 90 mg/kg in the data set on L1210 [11] amounted to 24%.

As for `CN(Cc1cnc2nc(N)nc(N)c2n1)c1ccc(C(=O)NCCC(=O)O)cc1.O`, the LD50 in [1] was 250 mg/kg and 580 µmol/kg. In the data set with L1210 [12], the ILS at 25 mg/kg amounted to 19%.

For the compound `CC(NC(=O)c1ccc(N(C)Cc2cnc3nc(N)nc(N)c3n2)cc1)C(=O)O.O` (stereo not given), in data set [1], the LD50 was 349 mg/kg and 810 µmol/kg. In addition, the ILS at 33 mg/kg in the data set on L1210 [13] is 0%.
